Assay results: ChEMBL document CHEMBL3745639, “Structure-activity relationships for lipoprotein lipase agonists that lower plasma triglycerides in vivo” (Eur J Med Chem, 2015)
Values after ≈ are worked out from the molar mass of the structure shown. Active and inactive are the calls of the source. Unless noted, the calls are words filed in the database; no cut-off is given here.

How the values were obtained:
[1] = Half life in human liver microsomes at 1 uM; assay type: ADME
Outline: (§1)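 Pooled liver microsomes (0.5 mg/ml) with compound at 1 μM in 0.1 M phosphate buffer pH 7.4. Reaction started with NADPH 1 mM. Sampled at 0, 5, 15 and 40 min in duplicate, quenched with acetonitrile containing warfarin, then LC-MS/MS.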

[2] = Kinetic aqueous solubility of the compound in PBS at pH 1.2 after 2 hrs by LC-Ms analysis; assay type: physicochemical; conditions: read-out: Kinetic_solubility
Outline: (§2)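 Kinetic solubility from a 10 mM DMSO stock diluted 1:100 (1% DMSO, maximum detectable 0.1 mM) into PBS pH 7.4 or HCl-adjusted PBS at about pH 1.2. Incubated at 37 °C for 2 h in sealed glass vials, centrifuged at 10000 x g, 37 °C, 20 min, then LC-MS/MS.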

Mus musculus = experiment: Hypolipidemic activity in C57B16/J mouse assessed as reduction in plasma triglyceride level at 10 mg/kg, ip qd administered for 4 days followed by olive oil injection through oral gavage one hour post last dose measured at 180 mins; assay type: functional, organism-based
Outline: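 Female C57B16/J mice, 8-9 weeks, about 18 g, n = 8/group. Given 10 mg/kg i.p. once daily for 4 days, 0.5 ml in PBS pH 7.4 with 3% DMSO and 0.2% Triton X-100. Fasted 8 h before the last dose, then 0.2 ml oral olive oil gavage 1 h after it. Tail-vein EDTA plasma taken at baseline and every 60 min to 180 min. TG measured enzymatically, reported as mean ± SD.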

[3] = Intrinsic clearance in human hepatocytes assessed per 10^6 cells at 1 uM after 10 to 60 mins by LC-MS/MS analysis in presence of NADPH; assay type: ADME, cell-based, Hepatocyte; conditions: read-out: CLH
Outline: (§3)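 Freshly isolated human hepatocytes (0.5 x 10⁶ cells/ml) in Williams medium E with compound at 1 μM. Reaction started by adding cells. Sampled at 0, 10, 30 and 60 min in duplicate, quenched with acetonitrile containing warfarin, then LC-MS/MS.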

[4] = Kinetic aqueous solubility of the compound in PBS at pH 7.4 after 2 hrs by LC-MS/MS analysis; assay type: physicochemical; conditions: read-out: Kinetic_solubility; outline: as §2
[5] = molecular target: T1, Lipoprotein lipase (Bos taurus) (UniProt P11151); experiment: Induction of bovine LPL stabilization using intralipid as substrate at 12.5 uM preincubated for 10 mins with human recombinant ANGPTL4 followed by substrate addition measured after 45 mins relative to control
T1 sequence (whole entry): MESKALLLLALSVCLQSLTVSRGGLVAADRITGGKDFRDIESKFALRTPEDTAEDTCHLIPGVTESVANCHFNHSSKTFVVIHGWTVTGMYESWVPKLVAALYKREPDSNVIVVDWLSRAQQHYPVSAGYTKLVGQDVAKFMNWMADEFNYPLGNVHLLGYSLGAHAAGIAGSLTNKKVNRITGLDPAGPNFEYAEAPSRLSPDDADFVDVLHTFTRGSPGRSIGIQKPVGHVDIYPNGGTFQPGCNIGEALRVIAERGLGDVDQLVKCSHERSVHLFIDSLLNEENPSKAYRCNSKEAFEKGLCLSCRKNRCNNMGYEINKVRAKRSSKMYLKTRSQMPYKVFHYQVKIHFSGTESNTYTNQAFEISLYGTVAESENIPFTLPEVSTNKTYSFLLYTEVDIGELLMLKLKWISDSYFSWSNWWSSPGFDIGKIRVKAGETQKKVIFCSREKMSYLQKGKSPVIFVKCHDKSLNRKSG
Outline: (§4)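 Compound in DMSO in buffer (50 mM potassium phosphate pH 7.4, 0.15 M NaCl, 0.01% Triton X-100), with human ANGPTL4 N-terminal fragment (aa 26-184, 75 nM final) and bovine LPL (15 nM final). Preincubated 10 min at 25 °C with shaking. Stopped after 45 min with 2.5% Triton X-100, and NEFA measured enzymatically. Activity normalised between DMSO+LPL+ANGPTL4 (0%) and DMSO+LPL (100%).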

[6] = Efflux ratio of apparent permeability from basolateral to apical over apical to basolateral side in human Caco2 cells at 10 uM after 15 to 60 mins; assay type: ADME, cell-based; conditions: Caco-2
[7] = molecular target: T1, Lipoprotein lipase (Bos taurus); experiment: Induction of bovine LPL stabilization using intralipid as substrate at 25 uM preincubated for 10 mins with human recombinant ANGPTL4 followed by substrate addition measured after 45 mins relative to control; outline: as §4
[8] = Fraction unbound in human plasma at 10 uM after 4 hrs by rapid equilibrium dialysis method; assay type: ADME, cell-free
Outline: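 Rapid equilibrium dialysis of pooled human plasma from two male and two female non-smoking donors. Compound typically 10 μM final, dialysed against isotonic phosphate buffer pH 7.4 at 37 °C for 4 h with rapid rotation. Proteins precipitated with methanol containing warfarin internal standard, then both compartments analysed by LC-MS/MS.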

[9] = Half life in human hepatocytes at 1 uM; assay type: ADME, cell-based, Hepatocyte; outline: as §3
[10] = Stability of the compound in human plasma after 4 hrs at 37 degC by mass spectrometric analysis; assay type: ADME, cell-free; conditions: read-out: Stability
Outline: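 Plasma test solution (pooled human plasma, typically 10 μM compound) held at 37 °C for 4 h, matching the dialysis time. A reference sample was frozen immediately. Proteins precipitated with methanol containing warfarin, then LC-MS/MS. Stability expressed on a relative basis.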

[11] = Intrinsic clearance in human liver microsomes at 1 uM after 5 to 40 mins by LC-MS/MS analysis in presence of NADPH; assay type: ADME; conditions: read-out: CLH; outline: as §1
[12] = molecular target: T1, Lipoprotein lipase (Bos taurus); experiment: Induction of bovine LPL stabilization using intralipid as substrate at 6.25 uM preincubated for 10 mins with human recombinant ANGPTL4 followed by substrate addition measured after 45 mins relative to control; outline: as §4
[13] = Apparent permeability across basolateral to apical side in human Caco2 cells at 10 uM after 15 to 60 mins; assay type: ADME, cell-based; conditions: Caco-2
[14] = Apparent permeability across apical to basolateral side in human Caco2 cells at 10 uM after 15 to 60 mins; assay type: ADME, cell-based; conditions: Caco-2
Outline: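 Caco-2 monolayers washed with pre-warmed HBSS, then donor solution applied. Transport run with apical pH 6.5 and basolateral pH 7.4. Monolayer integrity checked by TEER and by mannitol permeability. Papp derived from transport rates.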

[15] = molecular target: T1, Lipoprotein lipase (Bos taurus); experiment: Induction of bovine LPL stabilization using intralipid as substrate at 3.12 uM preincubated for 10 mins with human recombinant ANGPTL4 followed by substrate addition measured after 45 mins relative to control; outline: as §4
Lipoprotein lipase = molecular target: T2, Lipoprotein lipase (Bos taurus, UniProt P11151); experiment: Induction of bovine LPL stabilization using intralipid as substrate preincubated for 10 mins with human recombinant ANGPTL4 followed by substrate addition measured after 45 mins relative to control; outline: as §4
T2 sequence (P11151 whole entry): T1 sequence (whole entry)

[16] = Half life in human plasma after 24 hrs; assay type: ADME, cell-free

Row | half-life at 1 µM [1] | solubility kinetic at 2 h [2] | hepatocyte CLint at 1 µM [3] | solubility kinetic at 2 h [4] | Activity [5] | efflux ratio at 10 µM [6] | Activity [7] | Fu [8] | half-life at 1 µM [9] | remaining at 4 h [10] | microsomal CLint at 1 µM [11] | Activity [12] | Papp B→A at 10 µM [13] | Papp A→B at 10 µM [14] | Activity [15] | EC50 (Lipoprotein lipase) | half-life [16] | SMILES | Activity (Mus musculus)
1 | > 80 min | 7 µM (≈ 3.18 µg/mL) | 35 µL/min/1e6 cells | < 2 µM | 76% | 1.5 | 67.9% | < 0.01% | 40 min | 93% | < 17 µL/min/mg | 49.8% | 1.8 ×10⁻⁶ cm/s | 1.2 ×10⁻⁶ cm/s | inactive | – | – | Cc1ccc(NC(=O)c2cc(-c3cc4cc(C(=O)O)ccc4o3)ccc2N2CCCCC2)cc1 | Active
2 | – | – | – | 80 µM (≈ 38.7 µg/mL) | 90% | 2.7 | 93.8% | – | – | 2% | – | inactive | 31 ×10⁻⁶ cm/s | 12 ×10⁻⁶ cm/s | inactive | 6.6 µM | 90 min | Cc1ccc(NC(=O)c2cc(N3C(=O)c4ccc(C(=O)O)cc4C3=O)ccc2N2CCCCC2)cc1 | inactive
3 | – | – | – | – | 90.6% | – | 89.7% | – | – | – | – | 11.2% | – | – | inactive | 5 µM | – | Cc1ccc(NC(=O)c2cc(-n3cc4cc(C(=O)O)ccc4n3)ccc2N2CCCCC2)cc1 | Active
